Legend:
Format in all cases: functional
Conditions in all cases: read-out: Activity
[1] = Neuroprotective effect against glutamate-stimulated rat cortical cells assessed as cell viability at 0.1 uM after 1 hr by LDH assay relative to control
Summary of the method: (§1)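 Mixed neuron–glia cortical cultures from Sprague-Dawley fetal rats (17-19 days old), matured ≥2 weeks and used at 17 days in vitro. Cultures were washed with DMEM and pretreated 1 h with compound in DMSO (0.1% final), then given 100 µM glutamate for 24 h. Viability was read as LDH efflux and expressed as % protection relative to control and glutamate-only cultures. Mean ± STD of three experiments, 5-6 cultures each.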

[2] = Neuroprotective effect against glutamate-stimulated rat cortical cells assessed as cell viability at 1 uM after 1 hr by LDH assay relative to control; summary of the method: as §1
[3] = Neuroprotective effect against glutamate-stimulated rat cortical cells assessed as cell viability at 10 uM after 1 hr by LDH assay relative to control; summary of the method: as §1

Structure (SMILES): CC(C)=CC(=O)O[C@H]1Cc2cc3ccc(=O)oc3cc2OC1(C)C [DECURSIN]
- viability at 0.1 µM [1]: 39%
- viability at 1 µM [2]: 50%
- viability at 10 µM [3]: 65.1%

Structure (SMILES): C/C(=C\CO)C(=O)O[C@H]1Cc2cc3ccc(=O)oc3cc2OC1(C)C
- viability at 0.1 µM [1]: 33.2%
- viability at 1 µM [2]: 19.9%
- viability at 10 µM [3]: 1.2%

Structure (SMILES): C[C@]12N[C@H](Cc3ccccc31)c1ccccc12 [DIZOCILPINE]
- viability at 0.1 µM [1]: 54%
- viability at 1 µM [2]: 65%
- viability at 10 µM [3]: 70%

Structure (SMILES): N#Cc1cc2c(cc1[N+](=O)[O-])=NC(=O)C(=O)N=2
- viability at 0.1 µM [1]: 29%
- viability at 1 µM [2]: 40.5%
- viability at 10 µM [3]: 50.5%

Structure (SMILES): CC1(C)Oc2cc3oc(=O)ccc3cc2C[C@@H]1O [DECURSINOL]
- viability at 0.1 µM [1]: 33.4%
- viability at 1 µM [2]: 69.6%
- viability at 10 µM [3]: 40.7%

Structure (SMILES): C[C@H]1O[C@@]1(C)C(=O)O[C@H]1Cc2cc3ccc(=O)oc3cc2OC1(C)C
- viability at 0.1 µM [1]: 47.5%
- viability at 1 µM [2]: 61.1%
- viability at 10 µM [3]: 56.7%

Structure (SMILES): NC(CCCP(=O)(O)O)C(=O)O (racemic)
- viability at 0.1 µM [1]: 10%
- viability at 1 µM [2]: 25%
- viability at 10 µM [3]: 39%

Structure (SMILES): C[C@@H]1O[C@]1(C)C(=O)O[C@H]1Cc2cc3ccc(=O)oc3cc2OC1(C)C
- viability at 0.1 µM [1]: 70%
- viability at 1 µM [2]: 52.5%
- viability at 10 µM [3]: 49%

Structure (SMILES): C/C(=C\C(=O)O[C@H]1Cc2cc3ccc(=O)oc3cc2OC1(C)C)CO
- viability at 0.1 µM [1]: 38.4%
- viability at 1 µM [2]: 34.1%
- viability at 10 µM [3]: 35.1%
